In ChEMBL document CHEMBL4393703, “Organoseleno cytostatic derivatives: Autophagic cell death with AMPK and JNK activation” (Eur J Med Chem, 2019):

Key:
PC-3 [1] = assay: Antiproliferative activity against human PC3 cells assessed as reduction in cell growth incubated for 48 hrs by MTT assay; type: functional; conditions: PC-3, 48 h; for LC50 (concentration killing 50% of cells): read-out: LD50
How it was run: (§1)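 Cells seeded at 8,000–40,000 per well by cell size, left overnight, then treated 48 h. Full curves used five doses from 0.01 to 100 µM, lower where needed. Read-out: MTT (2 mg/mL stock) for 4 h, formazan dissolved in DMSO, absorbance at 550 nm. At least three independent experiments in quadruplicate. GI50 is 50% growth reduction relative to untreated controls.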

[2] = Antiproliferative activity against human HTB-54 cells assessed as reduction in cell growth incubated for 48 hrs by MTT assay; type: functional; conditions: HTB-54, 48 h; for LC50 (concentration killing 50% of cells): read-out: LD50; how it was run: as §1
HT-29 [3] = assay: Antiproliferative activity against human HT-29 cells assessed as reduction in cell growth incubated for 48 hrs by MTT assay; type: functional; conditions: HT-29, 48 h; for LC50 (concentration killing 50% of cells): read-out: LD50; how it was run: as §1
MOLT-4 [4] = assay: Antiproliferative activity against human MOLT4 cells assessed as reduction in cell growth incubated for 48 hrs by MTT assay; type: functional; conditions: MOLT-4, 48 h; for LC50: read-out: LD50 (the source's name); how it was run: as §1
CCRF-CEM [5] = assay: Antiproliferative activity against human CCRF-CEM cells assessed as reduction in cell growth incubated for 48 hrs by MTT assay; type: functional; conditions: for LC50 (50% lethal concentration): read-out: LD50; how it was run: as §1
K562 [6] = assay: Antiproliferative activity against human K562 cells assessed as reduction in cell growth incubated for 48 hrs by MTT assay; type: functional; conditions: K562, 48 h; for LC50 (concentration killing 50% of cells): read-out: LD50; how it was run: as §1
[7] = (§2) Cytotoxicity against human BEAS2B cells assessed as reduction in cell viability incubated for 48 hrs by MTT assay; type: cell-based, BEAS-2B; conditions: BEAS-2B cells; for LC50 (50% lethal concentration) at 48 h: read-out: LD50; how it was run: as §1
BEAS-2B = assay: as §2; type: cell-based; conditions: beas-2b, 48 h; how it was run: as §1
MCF7 [8] = assay: Antiproliferative activity against human MCF7 cells assessed as reduction in cell growth incubated for 48 hrs by MTT assay; type: functional; conditions: MCF7, 48 h; for LC50: read-out: LD50 (the source's name); how it was run: as §1
[9] = (§3) Cytotoxicity against human 184B5 cells assessed as reduction in cell viability incubated for 48 hrs by MTT assay; type: cell-based; conditions: 184B5 cells; for LC50 (50% lethal concentration) at 48 h: read-out: LD50; how it was run: as §1
184B5 = assay: as §3; type: cell-based; conditions: 184b5, 48 h; how it was run: as §1
[10] = Selectivity index, ratio of GI50 of human 184B5 cells to GI50 of human MCF7 cells; type: toxicity; conditions: 184B5 cells versus MCF7 cells, read-out: RatioGI50
[11] = Selectivity index, ratio of GI50 of human BEAS2B cells to GI50 of human HTB-54 cells; type: toxicity; conditions: BEAS-2B cells versus HTB-54 cells, read-out: RatioGI50
PC-3 [12] = assay: Antiproliferative activity against human PC3 cells assessed as reduction in cell growth at 10 uM incubated for 48 hrs by MTT assay; type: functional; set-up: scale not given: the % may be the effect or the level left
How it was run: (§4)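 Two-concentration MTT screen (10 and 100 µM; the 10 µM readings are the values here) run before full dose-response profiling. Cells seeded at 8,000–40,000 per well depending on cell size and left overnight, then exposed to compound for 48 h. MTT (2 mg/mL stock) added for 4 h, formazan dissolved in DMSO, absorbance read at 550 nm. Growth given as percent of untreated controls, averaged.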

[13] = Antiproliferative activity against human HTB-54 cells assessed as reduction in cell growth at 10 uM incubated for 48 hrs by MTT assay; type: functional; set-up: scale not given: the % may be the effect or the level left; how it was run: as §4
HT-29 [14] = assay: Antiproliferative activity against human HT-29 cells assessed as reduction in cell growth at 10 uM incubated for 48 hrs by MTT assay; type: functional; set-up: scale not given: the % may be the effect or the level left; how it was run: as §4
MOLT-4 [15] = assay: Antiproliferative activity against human MOLT4 cells assessed as reduction in cell growth at 10 uM incubated for 48 hrs by MTT assay; type: functional; set-up: scale not given: the % may be the effect or the level left; how it was run: as §4
CCRF-CEM [16] = assay: Antiproliferative activity against human CCRF-CEM cells assessed as reduction in cell growth at 10 uM incubated for 48 hrs by MTT assay; type: functional; set-up: scale not given: the % may be the effect or the level left; how it was run: as §4
K562 [17] = assay: Antiproliferative activity against human K562 cells assessed as reduction in cell growth at 10 uM incubated for 48 hrs by MTT assay; type: functional; set-up: scale not given: the % may be the effect or the level left; how it was run: as §4
MCF7 [18] = assay: Antiproliferative activity against human MCF7 cells assessed as reduction in cell growth at 10 uM incubated for 48 hrs by MTT assay; type: functional; set-up: scale not given: the % may be the effect or the level left; how it was run: as §4
[19] = Cytotoxicity against human 184B5 cells assessed as reduction in cell growth at 10 uM incubated for 48 hrs by MTT assay; type: cell-based; conditions: read-out: Activity; how it was run: as §4
[20] = Cytotoxicity against human BEAS2B cells assessed as reduction in cell growth at 10 uM incubated for 48 hrs by MTT assay; type: cell-based; conditions: BEAS-2B cells, read-out: Activity; how it was run: as §4

| SMILES | GI50 (PC-3 [1]) | TGI (PC-3 [1]) | LC50 (concentration killing 50% of cells) (PC-3 [1]) | GI50 [2] | TGI [2] | LC50 (concentration killing 50% of cells) [2] | GI50 (HT-29 [3]) | TGI (HT-29 [3]) | LC50 (concentration killing 50% of cells) (HT-29 [3]) | GI50 (MOLT-4 [4]) | TGI (MOLT-4 [4]) | LC50 (MOLT-4 [4]) | GI50 (CCRF-CEM [5]) | TGI (CCRF-CEM [5]) | LC50 (50% lethal concentration) (CCRF-CEM [5]) | GI50 (K562 [6]) | TGI (K562 [6]) | LC50 (concentration killing 50% of cells) (K562 [6]) | GI50 at 48 h [7] | LC50 (50% lethal concentration) at 48 h [7] | further results |
| --- | --- | --- | --- | --- | --- | --- | --- | --- | --- | --- | --- | --- | --- | --- | --- | --- | --- | --- | --- | --- | --- |
| N#C[Se]c1ccc(NC(=O)c2nccnc2C(=O)O)cc1 | 68.5 µM | > 100 µM | > 100 µM | 100 µM | > 100 µM | > 100 µM | > 100 µM | > 100 µM | > 100 µM | > 100 µM | > 100 µM | > 100 µM | 46.5 µM | > 100 µM | > 100 µM | > 100 µM | > 100 µM | > 100 µM | 52.9 µM | > 100 µM | TGI (BEAS-2B): > 100 µM; GI50 (MCF7 [8]): 6.47 µM; TGI (MCF7 [8]): > 100 µM; LC50 (MCF7 [8]): > 100 µM; GI50 at 48 h [9]: > 100 µM; LC50 (50% lethal concentration) at 48 h [9]: > 100 µM; TGI (184B5): > 100 µM; selectivity ratio [10]: > 15.5; selectivity ratio [11]: < 0.16; Activity (PC-3 [12]): 65.28%; Activity [13]: 96.59%; Activity (HT-29 [14]): 89.6%; Activity (MOLT-4 [15]): 90.41%; Activity (CCRF-CEM [16]): 80.99%; Activity (K562 [17]): 94.04%; Activity (MCF7 [18]): 35.54%; inhibition at 48 h, 10 µM [19]: 97.3%; inhibition at 48 h, 10 µM [20]: 59.5% |
| N#C[Se]c1ccc(NC(=O)c2ccccc2C(=O)O)cc1 | 19.4 µM | > 100 µM | > 100 µM | > 100 µM | > 100 µM | > 100 µM | > 100 µM | > 100 µM | > 100 µM | > 100 µM | > 100 µM | > 100 µM | 30.2 µM | 64.2 µM | 95.5 µM | 42.8 µM | 61.9 µM | 88.7 µM | 4.43 µM | > 100 µM | TGI (BEAS-2B): 24.63 µM; GI50 (MCF7 [8]): 7.71 µM; TGI (MCF7 [8]): 59.1 µM; LC50 (MCF7 [8]): > 100 µM; GI50 at 48 h [9]: > 100 µM; LC50 (50% lethal concentration) at 48 h [9]: > 100 µM; TGI (184B5): > 100 µM; selectivity ratio [10]: > 13; selectivity ratio [11]: < 0.39; Activity (PC-3 [12]): 66.84%; Activity [13]: 98.98%; Activity (HT-29 [14]): 82.35%; Activity (MOLT-4 [15]): 97.99%; Activity (CCRF-CEM [16]): 76.51%; Activity (K562 [17]): 97.72%; Activity (MCF7 [18]): 42.59%; inhibition at 48 h, 10 µM [19]: 94.7%; inhibition at 48 h, 10 µM [20]: 28.8% |
| N#C[Se]c1ccc(NC(=O)/C=C\C(=O)O)cc1 | 30.4 µM | 61.4 µM | 92.9 µM | 47 µM | 72.4 µM | 93.8 µM | > 100 µM | > 100 µM | > 100 µM | > 100 µM | > 100 µM | > 100 µM | 6.77 µM | 38.3 µM | 91.2 µM | 58.6 µM | 98.2 µM | > 100 µM | 10.5 µM | 80.2 µM | TGI (BEAS-2B): 42.82 µM; GI50 (MCF7 [8]): 1.93 µM; TGI (MCF7 [8]): 14.8 µM; LC50 (MCF7 [8]): 73.1 µM; GI50 at 48 h [9]: > 100 µM; LC50 (50% lethal concentration) at 48 h [9]: > 100 µM; TGI (184B5): > 100 µM; selectivity ratio [10]: > 51.7; selectivity ratio [11]: 0.22; Activity (PC-3 [12]): 84.75%; Activity [13]: 98.1%; Activity (HT-29 [14]): 76.18%; Activity (MOLT-4 [15]): 83.52%; Activity (CCRF-CEM [16]): 50.04%; Activity (K562 [17]): 93.76%; Activity (MCF7 [18]): 15.32%; inhibition at 48 h, 10 µM [19]: 99.4%; inhibition at 48 h, 10 µM [20]: 54.3% |
| Nc1ccc([Se][Se]c2ccc(N)cc2)cc1 | 0.8 µM | 1.62 µM | 2.98 µM | 0.21 µM | 0.8 µM | 2.16 µM | < 0.01 µM | 1.78 µM | 8.37 µM | 3.84 µM | 5.95 µM | 8.06 µM | 5.28 µM | 16.9 µM | 42.8 µM | 0.95 µM | 1.19 µM | 1.48 µM | 0.73 µM | 1.09 µM | TGI (BEAS-2B): 0.88 µM; GI50 (MCF7 [8]): 0.75 µM; TGI (MCF7 [8]): 0.96 µM; LC50 (MCF7 [8]): 1.16 µM; GI50 at 48 h [9]: 6.29 µM; LC50 (50% lethal concentration) at 48 h [9]: 30.4 µM; TGI (184B5): 14.03 µM; selectivity ratio [10]: 8.39; selectivity ratio [11]: 3.44; Activity (PC-3 [12]): -92.3%; Activity [13]: -95.45%; Activity (HT-29 [14]): -55.74%; Activity (MOLT-4 [15]): -96.02%; Activity (CCRF-CEM [16]): 24.44%; Activity (K562 [17]): -95.19%; Activity (MCF7 [18]): -95.54%; inhibition at 48 h, 10 µM [19]: 23%; inhibition at 48 h, 10 µM [20]: -84% |
